Arrestin-AP2 inh – human beta-arrestin and AP2 interaction inhibition | FITC-arrestin peptide / GST-AP2 beads, flow cytometry; AP2 beta2 appendage carries R879A mutation | inhibition, % at 10 µM | 340,000 tested, 0.31% active | AID 504490;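 active = inhibition above a set limit, near 3 SD of compounds lacking own fluorescence, cut at about 54% in these data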;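 note: plate controls were DMSO wells for no effect and 5 µM unlabelled arrestin peptide for full effect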
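System: GST-AP2 R879A bound to glutathione beads, E. coli-expressed. Also added: 50 nM FITC-arrestin peptide. Schedule: compound with beads 12 min RT, then probe 1 h RT. Signal: bead flow cytometry, FITC channel. Read-out basis: percent response.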
DAGLB inh – diacylglycerol lipase beta (human) inhibition. Q8NCG7. HEK293T DAGLB membrane lysate, EnzChek fluorogenic substrate. inhibition, % at 5.17 µM. 340,000 tested, 0.059% active. AID 504411; in the data active = inhibition above about 34%;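 note: 0% = enzyme with vehicle and 100% = wells lacking enzyme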
Target sequence (Q8NCG7 whole entry, looked up): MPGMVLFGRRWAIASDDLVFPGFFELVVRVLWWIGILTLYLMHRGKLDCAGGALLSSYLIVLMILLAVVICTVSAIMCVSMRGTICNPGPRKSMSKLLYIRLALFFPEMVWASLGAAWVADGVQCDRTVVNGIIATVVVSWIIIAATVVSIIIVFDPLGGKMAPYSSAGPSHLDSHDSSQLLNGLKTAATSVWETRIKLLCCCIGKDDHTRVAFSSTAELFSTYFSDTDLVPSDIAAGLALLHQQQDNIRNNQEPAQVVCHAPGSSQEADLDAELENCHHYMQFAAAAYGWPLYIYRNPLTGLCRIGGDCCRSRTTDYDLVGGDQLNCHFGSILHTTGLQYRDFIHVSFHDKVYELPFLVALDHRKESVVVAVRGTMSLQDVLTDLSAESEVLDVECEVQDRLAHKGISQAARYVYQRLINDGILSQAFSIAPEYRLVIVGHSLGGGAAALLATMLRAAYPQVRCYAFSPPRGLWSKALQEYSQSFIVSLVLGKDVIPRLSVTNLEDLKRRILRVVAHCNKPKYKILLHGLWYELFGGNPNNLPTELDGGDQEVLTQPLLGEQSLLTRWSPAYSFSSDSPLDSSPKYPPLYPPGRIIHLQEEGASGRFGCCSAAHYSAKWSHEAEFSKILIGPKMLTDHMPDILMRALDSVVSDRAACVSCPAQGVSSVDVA
HTR5A inv ctr – counter-screen for OPRM1-OPRD1 inverse agonists: human HTR5A inverse agonism; P47898; HTR5A cell line, luminescence; inhibition, % at 9.3 µM; 340,000 tested, 0.083% active; in the data active = inhibition mostly above about 23%, no sharp cut-off; inactive = mostly below about 18%;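 note: 0% = cells with DMSO and 100% = no-cell wells with DMSO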
MOR-DOR inv ag – inverse agonists of human mu-delta opioid receptor heterodimerization. P35372+P41143. cell-based MOR-DOR heterodimer luminescence, inverse agonism. inhibition, % at 9.3 µM. 340,000 tested, 0.21% active; in the data active = inhibition above about 22%, passing the limit was not always enough;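 note: 0% = cells with DMSO and 100% = wells without cells with DMSO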
HTR5A ag ctr – HTR5A agonism, opioid heterodimer counter-screen; HTR5A agonist assay, luminescence, cell-based; activation, % at 9.3 µM; 340,000 tested, 0.61% active; in the data active = activation mostly above about 9.5%, no sharp cut-off; inactive = mostly below about 7.6%;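 note: 0% = cells with vehicle only and 100% = reference agonist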
MOR-DOR ag – agonists of human mu-delta opioid receptor heterodimerization. P35372+P41143. cells, OPRM1-OPRD1 heterodimerization, luminescence. activation, % at 9.3 µM. 340,000 tested, 0.3% active. AID 504326; in the data active = activation above about 18%;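 note: 0% = vehicle-treated cells and 100% = reference agonist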
OPRM1-D1 inv cf – confirmation of human OPRM1-OPRD1 heterodimerization inverse agonists | shares compounds with MOR-DOR inv ag | 580 tested, 20% active | inhibition, % at 9.3 µM | cells expressing OPRM1/OPRD1 heterodimer, luminescence; in the data active = inhibition above about 32%;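 note: 0% = cells with DMSO and 100% = wells lacking cells with DMSO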
HTR5A inv ctr2 – counter-screen for OPRM1-OPRD1 inverse agonists: human HTR5A inverse agonism. inhibition, % at 9.3 µM. HTR5A-expressing cells, luminescence. 580 tested, under 10 active. shares compounds with MOR-DOR inv ag; call rule not given here;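 note: 0% = cells with DMSO and 100% = no-cell wells with DMSO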
The depositor's hits bear a star; i = inactive; x = no result given. In the library only some 1.4% were active in any assay of this set; here they are far more common.

SMILES | Arrestin-AP2 inh | DAGLB inh | HTR5A inv ctr | MOR-DOR inv ag | HTR5A ag ctr | MOR-DOR ag | OPRM1-D1 inv cf | HTR5A inv ctr2
COc1ccc(C(C#N)=C2C=CC(=NO)C=C2)cc1 | -16.1 | -2.2 | -2.0 | 47.6* | 0.8 | -9.6 | -46.7 | -34.9
COc1cccc(C(=O)OCC(=O)c2ccc(S(=O)(=O)N3CCCCC3)cc2)c1OC | -16.1 | -0.9 | 8.4 | 30.1* | -2.8 | -4.7 | -30.6 | 6.9
FC(F)(F)c1nc2ccccc2n2c(-c3ccc(Cl)cc3)nnc12 | -13.4 | -4.1 | 9.3 | 30.6* | -4.3 | -6.6 | 14.2 | 4.1
CN(C(=O)COC(=O)c1cc(-c2ccccc2Cl)nc2ccccc12)C1CCS(=O)(=O)C1 (stereo unspecified) | 5.2 | 1.9 | -2.9 | 2.5 | 1.1 | -0.5 | x | x
COc1ccccc1NCC(=O)c1ccc(C)c(C)c1 | 1.1 | -3.6 | -16.7 | 30.6* | -3.5 | -6.0 | -12.7 | -7.4
COc1cc(OC)cc(C(=O)NNC(=S)Nc2ccc(S(N)(=O)=O)cc2)c1 | 30.2 | 0.5 | -16.2 | 34.0* | 3.8 | -7.0 | -1.6 | -7.4
O=C(CN1C(=O)C(=O)c2ccccc21)c1ccccc1 | 35.6 | -0.4 | 19.3 | 52.2* | -5.2 | -10.9 | -163.3 | -19.1
O=C(N/N=C/c1ccco1)c1ccc(NC(=O)c2ccccc2Cl)cc1 | 3.8 | 2.3 | -1.8 | 9.8 | 0.7 | -1.7 | x | x
O=C1N(Cc2ccccc2)CC2(Br)COCOC12O (stereo unspecified) | -21.5 | 0.7 | 19.0 | 44.9* | -4.9 | -8.7 | -20.8 | -1.3
O=C(COC(=O)Cn1cc(C(F)(F)F)ccc1=O)Nc1ccc(Br)cc1F | -8.6 | -1.0 | 21.2 | -9.6 | -9.5 | 1.5 | x | x
O=C1c2ccccc2-c2nc3ccccc3nc21 | -2.7 | -0.1 | 10.1 | 79.4* | -6.3 | -16.1 | -437.0 | -9.9
COC(=O)C1NN=C(C(=O)c2ccc(Cl)cc2)C1c1ccc(OC)cc1 (stereo unspecified) | -13.1 | -3.0 | 24.4 | 46.9* | -9.1 | -7.8 | 15.8 | 1.8
Cc1ccc(S(=O)(=O)NN=C2C3CC4CC(C3)CC2C4)cc1[N+](=O)[O-] | 20.5 | 0.7 | -58.1 | 2.0 | 12.4 | -0.4 | x | x
Cc1cc(-n2nc3ccccc3n2)c(O)c([N+](=O)[O-])c1 | -16.9 | 2.3 | 4.6 | 25.8* | 7.0 | -4.7 | -17.5 | 19.2
Clc1cccc(COn2c(-c3ccc(Cl)cc3Cl)nc3ncccc32)c1 | -1.9 | 0.7 | -11.6 | -21.0 | 3.2 | 3.9 | x | x
CC1(C)Cc2c(c(=S)nc(-c3ccccc3)n2Cc2cccnc2)CO1 | -8.9 | -0.6 | 3.9 | 11.4 | -0.8 | -2.2 | x | x
CC1(C)CC(=O)C2=C(C1)Nc1ccccc1NC2c1cc(Cl)ccc1O (stereo unspecified) | -18.2 | 2.8 | -4.8 | 41.5* | 1.7 | -8.1 | -427.8 | -11.8
NS(=O)(=O)c1ccc(NNC(=O)c2ccccc2)cc1 | 5.3 | x | x | x | x | x | x | x
CC1(C)C(c2ccccc2)=NC(c2ccc(F)cc2)N1O (stereo unspecified) | 7.8 | -2.9 | -5.1 | 29.4* | 3.6 | -5.1 | -13.1 | -57.1
Cc1cc(/C=C2\SC(=S)N(C)C2=O)c(C)n1-c1ccccc1O | 0.8 | -7.1 | -2.0 | -71.9 | 0.7 | 13.5 | x | x
CCOC1Cc2ccccc2N(C(N)=O)c2ccccc21 (stereo unspecified) | 6.9 | 3.6 | -8.8 | -6.1 | 1.3 | 1.1 | x | x
Cc1cc(NC(=O)CC#N)n(-c2nc3ccccc3[nH]2)n1 | 10.0 | 2.6 | -8.1 | 16.8 | 2.7 | -3.4 | x | x
COc1cc(/C=C2\COC/C(=C\c3ccc(O)c(OC)c3)C2=O)ccc1O | 49.1 | 0.2 | 16.1 | 2.9 | -7.1 | -0.6 | x | x
COC1=Nc2ccccc2/C=C\c2ccccc21 | x | -2.2 | x | x | x | x | x | x
Cc1ccc(S(=O)(=O)N2CCN(C(=O)c3ccc(-n4cncn4)c([N+](=O)[O-])c3)CC2)c(C)c1 | x | -0.5 | x | x | x | x | x | x
SMILES | Arrestin-AP2 inh | DAGLB inh | HTR5A inv ctr | MOR-DOR inv ag | HTR5A ag ctr | MOR-DOR ag | OPRM1-D1 inv cf | HTR5A inv ctr2
O=C(NCc1ccccc1)/C(=C\c1ccc(F)cc1)NC(=O)c1ccco1 | x | 0.0 | x | x | x | x | x | x
COc1ccc(-n2nnnc2CNC(=O)c2c(-c3ccccc3Cl)noc2C)cc1 | x | -1.4 | x | x | x | x | x | x
C[C@H](O)[C@@H]1CN2CCc3c([nH]c4ccccc34)[C@@H]2C[C@@H]1N(C)Cc1cc(Cl)cc(Cl)c1 | x | -7.3 | x | x | x | x | x | x
O=C(Nc1ccc(Cl)cc1)C(Cl)C(=O)c1ccccc1 (stereo unspecified) | 28.4 | 0.3 | 7.6 | 36.5* | -2.8 | -6.9 | -384.8 | -3.1
CC1Nc2ncnc(N3CCN(c4ccccc4)CC3)c2N(Cc2ccc(Cl)cc2)C1=O (stereo unspecified) | 15.0 | 2.4 | 28.4 | 56.7* | -10.6 | -9.7 | 33.4* | 62.6*
O=C1C(Cc2ccccc2)Nc2ncnc(N3CCCCC3)c2N1Cc1ccc(Cl)cc1 (stereo unspecified) | 9.8 | 1.6 | 3.1 | -9.9 | -1.1 | 1.7 | x | x
S=C1NCCc2ccccc2C1c1ccccc1Cl (stereo unspecified) | 4.6 | 1.8 | -27.4 | 44.1* | -1.9 | -8.8 | 4.9 | 10.1
COc1cc(C(C(=O)NC2CCCCC2)N(C(=O)Cc2c[nH]c3ccccc23)c2ccccc2C)cc(OC)c1OC (stereo unspecified) | -11.3 | -0.5 | 14.8 | -10.3 | -1.3 | 2.3 | x | x
COc1cc2c(c(Br)c1N)-c1cc(Br)c(N)cc1C2=O | x | 20.6 | x | x | x | x | x | x
O=S(=O)(Nc1cccc2cccnc12)c1ccccc1 | 4.3 | -2.1 | 8.8 | 47.1* | -3.6 | -8.4 | -32.9 | 12.2
Cc1cc(NC(=O)CSc2nc3c([nH]c4ccccc43)c(=O)n2-c2ccccc2F)no1 | -4.3 | 0.7 | 15.2 | 34.2* | -3.1 | -6.4 | 12.5 | 14.8
Cc1cccc(C)c1NC(=O)c1cc(S(=O)(=O)N2CCC3(CC2)OCCO3)ccc1F | x | 0.0 | x | x | x | x | x | x
O=C1C(=O)N(Cc2cccs2)c2ccccc21 | 11.2 | 1.2 | 0.4 | 48.4* | -0.1 | -9.4 | 16.3 | -1.1
O=C(NCCCNc1ccc([N+](=O)[O-])cc1)C(F)(F)F | 1.3 | 1.8 | -6.6 | 10.0 | -1.1 | -2.0 | x | x
COc1cccc([C@@H]2Oc3ccc(OC)cc3C(=O)[C@H]2O)c1 | 20.2 | -12.6 | 3.8 | 34.9* | -2.7 | -6.5 | 18.9 | 9.1
O=[N+]([O-])c1ccc(O)c(C=NNc2ccc(S(=O)(=O)O)cc2)c1 | -4.2 | 6.8 | 14.7 | 31.2* | -3.8 | -6.2 | -84.9 | -11.8
CC(C)c1onc(C(=O)N2CCN(c3ccccc3)CC2)c1[N+](=O)[O-] | 4.5 | -1.8 | 0.7 | -16.4 | -0.2 | 3.3 | x | x
O=C(NNC(=O)c1ccc2ccccc2c1)c1ccc(Cl)c(Cl)c1 | -1.1 | 3.7 | 1.6 | 17.3 | -0.4 | -3.5 | x | x
CCN1C(=O)C(O)(C2COC(C)(C)CC2=O)c2cc(Br)ccc21 (stereo unspecified) | 7.8 | 2.0 | -1.8 | 56.3* | 0.8 | -9.4 | -16.2 | 2.9
COc1cc(/C=C/C(=O)c2ccc(C)c([N+](=O)[O-])c2)cc(OC)c1O | 7.8 | -0.8 | 19.2 | 20.3* | -5.6 | -3.6 | -9.1 | 17.0

Source: PubChem (several laboratories)
